Laboratory results as given in ChEMBL document CHEMBL1147086, “Composite synthetic lethal identification of membrane traffic inhibitors” (Proc Natl Acad Sci U S A, 2007).
Active and inactive are the calls of the source. The calls are words filed in the database; no cut-off is given here.

Tests used:
[1] = test system: Saccharomyces cerevisiae; experiment: Growth inhibition of yeast MDY330 carrying temperature sensitive allele of clathrin heavy chain gene assessed as cell growth at 25 uM relative to wild-type; assay type: functional; parameters: scale not given: the % may be the effect or the level left
[2] = test system: Saccharomyces cerevisiae; experiment: Inhibition of maturation of alpha-factor2 in wild type yeast MDY326 at 25 uM; assay type: functional, organism-based
In short: (§1)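 Cells treated overnight with 25 μM compound or DMSO in YPD to OD600 0.2, washed in SCMG with 50 μM compound, labeled 10 min with [35S]methionine, chased 30 min; α-factor immunoprecipitated from medium, SDS/PAGE and autoradiography.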

[3] = test system: Saccharomyces cerevisiae; experiment: Growth inhibition of apl2/4 deficient yeast MDY334 cells assessed as cell growth at 25 uM relative to wild-type; assay type: functional; parameters: scale not given: the % may be the effect or the level left
[4] = test system: Saccharomyces cerevisiae; experiment: Growth inhibition of wild type yeast MDY326 assessed as cell growth at 25 uM; assay type: functional; parameters: scale not given: the % may be the effect or the level left
In short: (§2)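 Overnight cultures (pdr5Δ snq2Δ background) diluted to OD600 0.0003 in YPD, given serially diluted compound in 30-μl cultures, grown 18–24 h at 30°C humidified; OD490 read after vortexing; growth expressed as fold inhibition relative to the same strain with DMSO.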

[5] = test system: Saccharomyces cerevisiae; experiment: Effect on localization of chitin synthase Chs3p in CHS6 deficient yeast MDY335 assessed as induction of chitin bud scars at 25 uM by fluorescence microscopy; assay type: functional, organism-based
In short: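 chs6Δ cells (pdr5Δ snq2Δ background) grown overnight at 30°C in YPD with 25 μM compound or DMSO; cells mixed 1:1 with 2.5 mM calcofluor white in YPD for 10 min, washed twice, chitin rings scored by fluorescence microscopy.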

[6] = test system: Saccharomyces cerevisiae; experiment: Inhibition of maturation of alpha-factor2 in gga2delta containing yeast MDY380 at 25 uM; assay type: functional, organism-based; in short: as §1
[7] = test system: Saccharomyces cerevisiae; experiment: Growth inhibition of gga1/2 deficient yeast MDY327 cells assessed as cell growth at 25 uM relative to wild-type; assay type: functional; parameters: scale not given: the % may be the effect or the level left
[8] = test system: Saccharomyces cerevisiae; experiment: Toxicity against wild type yeast MDY326 assessed as 2 fold reduction of cell growth at 130 uM; assay type: organism-based; settings: in vivo
[9] = test system: Saccharomyces cerevisiae; experiment: Toxicity against wild type yeast MDY326 assessed as 2 fold reduction of cell growth; assay type: organism-based; settings: in vivo
In short: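 Wild-type cells (pdr5Δ snq2Δ) grown 18–24 h at 30°C in YPD with serially diluted compound; OD490 read; value is concentration giving 2-fold growth inhibition versus DMSO.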

[10] = test system: Saccharomyces cerevisiae; experiment: Toxicity against wild type yeast MDY326 assessed as 2 fold reduction of cell growth at 150 uM; assay type: organism-based; settings: in vivo
In short: (§3)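 Wild-type strain MDY326 (pdr5Δ snq2Δ) diluted to OD600 0.0003 in YPD, compound serially diluted into 30 μl cultures, grown 18–24 h at 30°C humidified; OD490 read after vortexing, normalized to untreated/DMSO wells; value is the concentration producing 2-fold growth inhibition.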

[11] = test system: Saccharomyces cerevisiae; experiment: Toxicity against wild type yeast MDY326 assessed as 2 fold reduction of cell growth at 14 uM; assay type: organism-based; settings: in vivo; in short: as §3
[12] = test system: Saccharomyces cerevisiae; experiment: Effect on maturation of alkaline phosphatase in wild type yeast SEY6210 at 25 uM by pulse-chase immunoprecipitation; assay type: functional, organism-based
In short: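 SEY6210 grown overnight with 25 μM compound or DMSO, pulse-labeled 5 min with [35S]methionine, chase started by adding yeast extract/cysteine/methionine; ALP immunoprecipitated from lysates at chase points; precursor and mature forms resolved by SDS/PAGE and autoradiography; apl6Δ strain run in parallel.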

[13] = test system: Saccharomyces cerevisiae; experiment: Degradation of Ste3p receptor in wild type yeast MDY326 cells by pulse-chase immunoprecipitation; assay type: functional, organism-based
In short: (§4)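 Cells grown at 30°C to OD600 0.2 in YPD with DMSO or compound, washed twice in SCMG containing 50 μM compound, pulse-labeled 10 min with [35S]methionine (50 μCi per OD600), chased in YPD; samples stopped with NaF/NaN3 (10 mM final) at set chase points; Ste3p immunoprecipitated from lysates, SDS/PAGE and autoradiography.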

[14] = test system: Saccharomyces cerevisiae; experiment: Growth inhibition of wild type yeast MDY326 cells upto 300 uM; assay type: functional, organism-based; in short: as §2
[15] = test system: Saccharomyces cerevisiae; experiment: Degradation of Ste3p receptor in yeast MDY330 carrying temperature sensitive allele of clathrin heavy chain gene by pulse-chase immunoprecipitation; assay type: functional, organism-based; in short: as §4
[16] = test system: Saccharomyces cerevisiae; experiment: Growth inhibition of gga1/2delta containing yeast MDY327; assay type: functional, organism-based; in short: as §2
[17] = test system: Saccharomyces cerevisiae; experiment: Growth inhibition of gga1/2delta containing yeast MDY327 carrying wild type SNQ2 and PDR5 gene; assay type: functional, organism-based
[18] = test system: Saccharomyces cerevisiae; experiment: Effect on maturation of carboxyl peptidase S in wild type yeast MDY326 assessed as delay in maturation at 25 uM by pulse-chase immunoprecipitation; assay type: functional
In short: (§5)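 Cells grown overnight in YPD with 25 μM compound or DMSO, labeled 10 min with [35S]methionine, chase started by adding yeast extract/cysteine/methionine; CPS immunoprecipitated at chase points; precursor versus mature forms compared by SDS/PAGE and autoradiography.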

[19] = test system: Saccharomyces cerevisiae; experiment: Growth inhibition of AP1 deficient yeast MDY334 cells upto 300 uM; assay type: functional, organism-based; in short: as §2
[20] = test system: Saccharomyces cerevisiae; experiment: Prevention of maturation of carboxyl peptidase S in gga1/2 deficient yeast MDY327 assessed as delay in maturation at 25 uM by pulse-chase immunoprecipitation; assay type: functional, organism-based; in short: as §5
[21] = test system: Saccharomyces cerevisiae; experiment: Degradation of Ste3p receptor in gga2delta containing yeast MDY380 by pulse-chase immunoprecipitation; assay type: functional, organism-based; in short: as §4
[22] = test system: Saccharomyces cerevisiae; experiment: Effect on maturation of alpha-factor2 in yeast MDY330 carrying temperature sensitive allele of clathrin heavy chain gene; assay type: functional, organism-based
In short: (§6)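 Yeast grown at 30°C to OD600 0.2 in YPD with compound (25 μM) or DMSO, washed twice in SCMG containing 50 μM compound, pulse-labeled 10 min with [35S]methionine (50 μCi per OD600), chased 30 min in YPD, stopped with NaF/NaN3 (10 mM final); secreted α-factor immunoprecipitated from medium, resolved by SDS/PAGE and autoradiography; DMSO-treated and wild-type (MDY326) cells as reference.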

[23] = test system: Saccharomyces cerevisiae; experiment: Effect on maturation of alpha-factor2 in gga2delta containing yeast MDY380; assay type: functional, organism-based; in short: as §6
[24] = test system: Saccharomyces cerevisiae; experiment: Toxicity against wild type yeast MDY326 assessed as 2 fold reduction of cell growth at 95 uM; assay type: organism-based; settings: in vivo; in short: as §3

| SMILES | Activity [1] [%] | Activity [3] [%] | Activity [4] [%] | Activity [5] | Activity [7] [%] | also measured |
| --- | --- | --- | --- | --- | --- | --- |
| CC(=O)c1ccc(N2CCN(Cc3cc(F)ccc3F)CC2)cc1 | 50 | 70 | 70 | Active | <50 | Activity [2]: inactive; Activity [6]: Active |
| CC1(C(=O)NC(=S)NNC(=O)c2cccnc2)CCCCC1 | 70 | 70 | 70 | inactive | <50 |  |
| CC(=O)c1ccc(N2CCN(CC3CCCC3)CC2)cc1 |  |  |  |  |  | Activity [8]: Toxic |
| COc1ccc(CNC2C3CC4CC(C3)CC2C4)c2ccccc12 (stereo not drawn) | 70 | 70 | 70 | inactive | <50 |  |
| CC(=O)c1ccc(N2CCN(CC3CC3)CC2)cc1 |  |  |  |  |  | Activity [9]: Non-toxic |
| CC(=O)c1ccc(N2CCN(CC3=CCCCC3)CC2)cc1 |  |  |  |  |  | Activity [10]: Toxic |
| COC(=O)Oc1c(Br)c(C)c2oc(=O)sc2c1Br | 70 | 70 | 70 | inactive | <50 |  |
| CC(=O)c1ccc(N2CCN(Cc3cccc(Cl)c3Cl)CC2)cc1 |  |  |  |  |  | Activity [11]: Toxic |
| CC(=O)c1ccc(N2CCN(Cc3cccc(F)c3F)CC2)cc1 |  |  |  |  |  | Activity [10]: Toxic |
| CC(=O)c1ccc(N2CCN(Cc3cccs3)CC2)cc1 |  |  |  |  |  | Activity [9]: Non-toxic |
| O=C1NC(=O)/C(=C\c2cccc(Cl)c2Cl)S1 | 70 | 70 | 70 | inactive | 50 |  |
| Cl.N=c1n(Cc2ccccc2)c2ccccc2n1CC(O)COc1ccccc1 (stereo not drawn) | 50 | 50 | 70 | inactive | <50 |  |
| CCN1CCN(c2ccc(C(C)=O)cc2F)CC1 |  |  |  |  |  | Activity [9]: Non-toxic |
| O=C(Nc1ccccc1)c1ccccc1/N=C/c1cc(Br)ccc1O | 70 | 50 | 70 | inactive | 50 |  |
| C/C=C(\C)CN1CCN(c2ccc(C(C)=O)cc2)CC1 | 50 | 70 | 70 | Active | <50 | Activity [12]: inactive; Activity [13]: inactive; Activity [14]: inactive; Activity [15]: inactive; Activity [2]: inactive; EC50 [16]: 4 µM; Activity [17]: Active; Activity [9]: Non-toxic; Activity [18]: <2; Activity [6]: Active; Activity [19]: inactive; Activity [20]: Active; Activity [21]: inactive |
| CC(=O)c1ccc(N2CCN(Cc3ccccc3F)CC2)cc1 |  |  |  |  |  | Activity [10]: Toxic |
| CC(=O)c1ccc(N2CCN(Cc3ccco3)CC2)cc1 | 50 | 70 | 70 | Active | 50 | Activity [14]: inactive; Activity [2]: inactive; Activity [6]: Active; Activity [19]: inactive |

| SMILES | Activity [1] [%] | Activity [3] [%] | Activity [4] [%] | Activity [5] | Activity [7] [%] | also measured |
| --- | --- | --- | --- | --- | --- | --- |
| O=C(N/N=C/c1c[nH]c2ccccc12)c1cc(-c2ccc(Cl)cc2)n[nH]1 | 70 | 70 | 70 | inactive | <50 |  |
| CC(=O)c1ccc(N2CCN(Cc3ccc(Cl)cc3)CC2)cc1 |  |  |  |  |  | Activity [9]: Non-toxic |
| COC(=O)c1ccccc1/N=C/c1c(O)c(Br)cc2oc3c(c12)CCCC3 | <50 | 50 | 70 | inactive | <50 |  |
| Cc1cc(O)c(C(C)C)cc1NS(=O)(=O)c1ccc(Cl)cc1 | 70 | 70 | 70 | inactive | 50 |  |
| CC(=O)c1ccc(N2CCN(Cc3ccccc3C(F)(F)F)CC2)cc1 |  |  |  |  |  | Activity [9]: Non-toxic |
| CC(C)Cc1ccc(C(C)C(=O)N/N=C/c2ccc(N(C)C)cc2)cc1 (stereo not drawn) | 70 | 70 | 70 | inactive | <50 |  |
| O=C1/C(=C\c2ccc(-c3cccc(Cl)c3)o2)SC(=S)N1CCS(=O)(=O)O |  |  |  |  |  | Activity [22]: inactive; Activity [23]: inactive |
| CC(=O)c1ccc(N2CCN(Cc3ccccc3)CC2)cc1 |  |  |  |  |  | Activity [9]: Non-toxic |
| C/C=C(\C)CN1CCN(c2ccc(C(=O)OCC)cc2)CC1 |  |  |  |  |  | Activity [9]: Non-toxic |
| COc1ccc(CN2CCN(Cc3cc(Br)ccc3O)CC2)cc1 |  |  |  |  |  | Activity [22]: inactive; Activity [23]: inactive |
| CC(=O)c1ccc(N2CCN(Cc3cccc(F)c3)CC2)cc1 |  |  |  |  |  | Activity [24]: Toxic |
| c1ccc(CN2CCC(NCC(c3ccccc3)c3ccccc3)CC2)cc1 | 70 | 70 | 70 | inactive | <50 |  |
| CCn1c2ccccc2c2cc(CNC3CCCC3)ccc21 | 70 | 70 | 70 | inactive | <50 |  |
| C/C=C(\C)CN1CCN(c2ccc(C(=O)O)cc2)CC1 |  |  |  |  |  | Activity [9]: Non-toxic |
| Cc1cc(S)n(-c2ccccc2)n1 | 50 | 50 | 70 | inactive | <50 |  |
| CC(=O)c1ccc(N2CCN(Cc3ccsc3)CC2)cc1 |  |  |  |  |  | Activity [9]: Non-toxic |
| O=C1/C(=C/c2ccc(O)cc2)SC(=S)N1C1CCCCC1 | <50 | 50 | 70 | inactive | <50 |  |
